Screens (PubChem)
GSIS activator: primary screen for activators of insulin secretion dependent on glucose, INS-1E cells, GLuc reporter luminescence; INS-1E GLuc reporter insulin secretion, 2-3 h; activation, % at 16.6 µM; actives 0.61% (n = 370,000);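 active means lowest replicate activation of at least 40%, so every replicate reaches that level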;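 further: 0% = median of neutral control wells and 100% = median of IBMX positive control wells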
Cneo AK release: causes C. neoformans cell lysis; actives 0.2% (n = 360,000); AID 651654; adenylate kinase release luminescence, 4 h; normalised: neutral wells 0, clomiphene wells 100; lysis activity, % at 15 µM;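 active means mean lysis activity across replicates of at least 80%, whatever share of replicates individually reach that level; inactive means mean lysis activity below 80%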
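Material – Cryptococcus neoformans yeast cells · Quantity – 5 × 10^6 yeast cells/mL · Buffer or medium – YPD medium · Compound – single dose · Timing – 4 h static compound exposure, 37 °C, read 1 h post-reagent · Signal – adenylate kinase release luminescence · Read-out basis – lysis from increased AK signal · Benchmarks – Clomiphene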
PAX8 inh HTS: PAX8 transcriptional activity inhibition; RMG-I TPO-luciferase reporter, SteadyGlo, 24 h; inhibition, % at 12.6 µM; actives 1.2% (n = 360,000); AID 652154;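 active means mean replicate inhibition at least 60% with every replicate also reaching 60%; inconclusive means only one of the two criteria is met; inactive means mean below 60% and not all replicates reaching 60%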;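 further: luciferase light reporting Pax8 driven TPO promoter activity; plate controls were median of neutral control wells for no effect and mitoxantrone controls for full effect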
dFosB act: activators of mouse delta FosB homodimer | P13346 | purified delta FosB, TAMRA-CDK5 oligo fluorescence polarization; percent of positive-control signal above neutral wells | activation, % at 25 µM | actives 0.99% (n = 340,000) | AID 493131;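 active means mean activation above about 17%, with every replicate also reaching it, limit read from the data, passing the limit was not always enough; inconclusive means only one of the two conditions met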
HIV Env fusion: HIV envelope-mediated fusion inhibition | HeLa-JRFL Env/CEM21 cell fusion, luciferase | inhibition, % at 12.3 µM | actives 1.1% (n = 360,000);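 active means mean replicate inhibition score of at least 50 and every replicate individually at or above 50; inconclusive means only one of the two criteria met; inactive means mean below 50 and not all replicates reaching 50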;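 further: 0% = plate neutral controls and 100% = maraviroc near 300 nM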
CDK5 inh: inhibitors of human CDK5/p35 kinase | Q00535+Q15078 | Recombinant CDK5/p35, ADP-Glo luminescence, 60 min | actives 0.01% (n = 330,000) | inhibition, % at 10 µM;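 active means highest replicate inhibition of at least 50% and at least 75% of replicates reaching 50%; inconclusive means only one of the two criteria met; inactive means both criteria failed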;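 further: plate controls were DMSO neutral control for no effect and GW8510 at 10 µM for full effect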
Target sequence (Q00535 whole entry, looked up): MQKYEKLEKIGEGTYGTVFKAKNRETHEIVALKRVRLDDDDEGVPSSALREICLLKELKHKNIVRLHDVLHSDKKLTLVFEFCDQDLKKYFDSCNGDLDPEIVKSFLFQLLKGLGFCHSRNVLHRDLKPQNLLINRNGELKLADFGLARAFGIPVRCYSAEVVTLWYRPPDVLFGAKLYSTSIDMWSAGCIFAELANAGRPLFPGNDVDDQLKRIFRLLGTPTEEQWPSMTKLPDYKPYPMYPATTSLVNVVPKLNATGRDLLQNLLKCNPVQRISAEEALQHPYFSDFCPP
Target sequence (Q15078 whole entry, looked up): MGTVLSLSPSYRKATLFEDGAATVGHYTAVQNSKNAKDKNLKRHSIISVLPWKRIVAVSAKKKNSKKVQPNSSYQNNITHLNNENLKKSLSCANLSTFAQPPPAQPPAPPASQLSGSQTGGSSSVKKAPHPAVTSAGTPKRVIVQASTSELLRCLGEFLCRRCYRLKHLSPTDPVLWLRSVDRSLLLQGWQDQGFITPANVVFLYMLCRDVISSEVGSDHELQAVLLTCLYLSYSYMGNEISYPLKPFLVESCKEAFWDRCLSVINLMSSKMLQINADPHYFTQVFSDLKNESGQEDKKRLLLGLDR
An asterisk follows results filed as active; ? = inconclusive; / = no result shown; [ ] = dose if it differs, or a comment. In the library only some 2.9% were active in any assay of this set; here they are far more common.

SMILES	GSIS activator	Cneo AK release	PAX8 inh HTS	dFosB act	HIV Env fusion	CDK5 inh
O=C(COC(=O)c1cccc(Br)c1)NC1CCCCCCC1	-12	-2	-12	/	58*	/
Cc1noc(C)c1NC(=O)Nc1ccc2c(c1)CC(=O)N([C@H](C)CO)C[C@H](C)[C@H](CN(C)Cc1ccc(Cl)c(Cl)c1)O2	-9	1	0	/	/	/
C[C@H]1CN([C@@H](C)CO)S(=O)(=O)c2ccc(C#Cc3ccccc3F)cc2O[C@@H]1CN(C)CC1CCOCC1	-12	0	90*	/	21[16.7 µM]	/
O=C(C[C@H]1C=C[C@H](NC(=O)Nc2cc(F)ccc2F)[C@H](CO)O1)NCc1ccncn1	9	5	-11	/	-2[16.7 µM]	/
C[C@@H]1CN([C@H](C)CO)C(=O)c2cc(C3=CCCC3)cnc2O[C@H]1CN(C)C(=O)c1ccccn1	-2	-2	0	/	-5[16.7 µM]	/
C[C@H]1CCCCO[C@H](CN(C)Cc2ccc(C(F)(F)F)cc2)[C@@H](C)CN([C@@H](C)CO)C(=O)c2cc(NC(=O)Nc3ccc(C(F)(F)F)cc3)ccc2O1	0	2	-4	/	37[16.7 µM]	/
O=C(Cc1ccccn1)N[C@H]1CC[C@@H](CCn2cc(-c3ccc(F)cc3)nn2)O[C@H]1CO	-4	/	/	/	/	/
COc1ccc(NC(=O)N2C[C@@H](O)COC[C@@H]3O[C@H](CC(=O)N4CCOCC4)CC[C@H]32)cc1	16	-1	-17	/	/	/
Cc1noc(C)c1NC(=O)Nc1cccc2c1O[C@@H](CN(C)S(=O)(=O)c1ccccc1)[C@@H](C)CN([C@H](C)CO)C2=O	27	/	-18	/	-35[16.7 µM]	/
O=C(C[C@@H]1C[C@H]2c3cc(NC(=O)CC4CC4)ccc3O[C@H]2[C@H](CO)O1)NCc1cccnc1	8	18	/	/	/	/
C[C@@H]1CN([C@H](C)CO)S(=O)(=O)c2ccc(-c3cccc(C#N)c3)cc2O[C@@H]1CN(C)C	20	-2	-5	/	-30[16.7 µM]	/
C[C@@H]1CCCCO[C@H](CN(C)Cc2ccncc2)[C@H](C)CN([C@@H](C)CO)C(=O)c2cc(NC(=O)NC3CCCCC3)ccc2O1	-4	0	83*	/	-423[16.7 µM]	/
COc1ccc2c3c(n(C)c2c1)[C@@H](CO)N(C(=O)Nc1ccc(F)cc1)CC31CN(C)C1	-18	/	/	/	/	/
COc1ccc(/C=N/NC(=O)c2cc(OC)c(OC)c(OC)c2)cc1CN1CCc2cc(OC)c(OC)cc2C1C (configuration not stated)	-22	/	17	-13	-2	0
Nc1nnn(CC(=O)N/N=C/c2cccc3ccccc23)n1	-1	/	/	-14	/	/
Cc1ccc(NC(=O)[C@@H]2CCCN2S(=O)(=O)c2ccccc2C(F)(F)F)cc1S(=O)(=O)N1CCOCC1	-13	/	-8	-5	57*	0
Cc1cc2c3c(c1C)C1(C(=O)N3C(C)(C)CC2C)C(C#N)=C(N)Oc2cc(O)ccc21 (configuration not stated)	-25	0	/	-21	62*	0
CCN(C[C@H]1N[C@@](C)(C(=O)OC)[C@H]2C(=O)N(Cc3ccccc3)C(=O)[C@@H]12)S(=O)(=O)c1ccc(C(C)(C)C)cc1	-28	2	3	-17	84*	1
Cc1cc(-c2ccc(Br)cc2)n2nc(C)cc2n1	43*	0	-35	/	-1	/
COc1ccc(S(=O)(=O)Nc2ccc3c(c2)CC(=O)N([C@H](C)CO)C[C@H](C)[C@H](CN(C)S(=O)(=O)c2ccccc2)O3)cc1	2	6	-13	/	84*[16.7 µM]	/
C[C@H]1CN([C@@H](C)CO)C(=O)c2cc(C#Cc3ccc(F)cc3)cnc2O[C@H]1CN(C)S(C)(=O)=O	12	-7	/	/	6[16.7 µM]	/
COCCNC(=O)C[C@@H]1C[C@@H]2c3cc(NC(=O)C4CCC4)ccc3O[C@@H]2[C@H](CO)O1	19	-14	-2	/	-10[16.7 µM]	/
COc1ccc(NC(=O)c2ccco2)cc1NC(=O)c1cccc(OC(C)C)c1	/	-6	4	-10	113*	0
CCN(CC)C(=O)c1ncn2c1C(=O)NC[C@@H]2C	-10	/	0	/	117*	/
COc1ccc(-c2ccc3c(c2)O[C@H](CN(C)Cc2ccccc2C(=O)O)[C@@H](C)CN([C@@H](C)CO)S3(=O)=O)cc1	12	-1	/	/	-1[16.7 µM]	/
SMILES	GSIS activator	Cneo AK release	PAX8 inh HTS	dFosB act	HIV Env fusion	CDK5 inh
COc1ccc2c3c(n(C)c2c1)[C@H](CO)N(C(=O)c1ccccn1)CC31CCN(C(=O)Cc2ccccc2)CC1	-6	/	/	/	/	/
CCN=C1NC(c2ccc(F)cc2)C(C(=O)OC)=C(C)N1Cc1cccc(C(F)(F)F)c1 (configuration not stated)	19	/	-16	/	30	/
C[C@@H]1CN([C@H](C)CO)C(=O)Cc2cc(N(C)C)ccc2O[C@@H]1CN(C)Cc1ccncc1	6	0	-3	/	24[16.7 µM]	/
O=C(Nc1ccccc1N1CCN(C(=O)c2ccccc2)CC1)c1ccc([N+](=O)[O-])o1	-1	2	68*	-6	-20	3
CN(C)S(=O)(=O)c1cc(NC(=O)CSc2nn(-c3ccc(Cl)cc3)c(=S)s2)ccc1Cl	-23	/	25	4	133*	0
BrC(=C\c1ccccc1)/C=N/Nc1ccc2nncn2n1	8	1	-4	6	-12	3
